Common to all, as to type: functional
For one experiment, the system named is Saccharomyces cerevisiae. Briefly: Antifungal activity against Saccharomyces cerevisiae ATCC 9763. The method, boiled down:
(§1)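 CLSI M27-A3 broth microdilution in RPMI-1640 buffered to pH 7.0 with MOPS. Inoculum 1-5 × 10^3 CFU/mL. Compound twofold dilutions from 250 to 0.24 µg/ml, final DMSO <1%. Incubated at 35 °C in a moist, dark chamber and read at 48 h. MIC is the lowest concentration giving total growth inhibition. For MFC, 5 µL from clear wells was plated in duplicate on SDA; MFC is the lowest concentration with no growth.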

Another experiment has as its system Candida albicans. The experiment in a line: Antifungal activity against Candida albicans ATCC 10213. The method, boiled down: as §1
Experiment [1] concerns Trichophyton mentagrophytes. The experiment in a line: Antifungal activity against Trichophyton mentagrophytes ATCC 9972. The method, boiled down: (§2)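 Dermatophytes tested by CLSI M38-A2 microdilution in MOPS-buffered RPMI-1640 at pH 7.0. Inoculum 1-5 × 10^3 CFU/mL; compounds 250 to 0.24 µg/ml in twofold steps, final DMSO <1%. Incubated at 28 °C in a moist, dark chamber and read according to control growth. MIC is the lowest concentration with complete inhibition. MFC is the lowest concentration with no growth after duplicate subculture on SDA.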

The next experiment concerns Aspergillus niger. The experiment in a line: Antifungal activity against Aspergillus niger ATCC 9029. The method, boiled down: (§3)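 Broth microdilution per CLSI M38-A2 in RPMI-1640 with MOPS at pH 7.0. Inoculum 1-5 × 10^3 CFU/mL, with twofold compound dilutions spanning 250-0.24 µg/ml (final DMSO <1%). Plates incubated at 35 °C, moist and dark, and read when the control fungus had grown. MIC is total growth inhibition. MFC comes from subculturing clear wells in duplicate onto SDA.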

The next experiment has as its system Aspergillus fumigatus. The experiment in a line: Antifungal activity against Aspergillus fumigatus ATCC 26934. The method, boiled down: as §3
The next experiment deals with Nannizzia gypsea. The experiment in a line: Antifungal activity against Microsporum gypseum C 115 2000. The method, boiled down:
as §2

For the next experiment, the system named is Candida tropicalis. The experiment in a line: Antifungal activity against Candida tropicalis C 131 2000. The method, boiled down:
as §1

In another experiment the test system is Trichophyton rubrum. Briefly: Antifungal activity against Trichophyton rubrum C 113 2000. The method, boiled down: as §2
In the next experiment the test system is Cryptococcus neoformans. Briefly: Antifungal activity against Cryptococcus neoformans ATCC 32264. The method, boiled down: as §1
A further experiment concerns Aspergillus flavus. The experiment in a line: Antifungal activity against Aspergillus flavus ATCC 9170. The method, boiled down: as §3

Molecules are shown by their SMILES. Converted amounts (≈) assume the structure as drawn. A value given as a limit tells only on which side of the number the result lay.

Usually MFC stands for the smallest concentration meeting the test's criterion for killing the fungus. A lower MFC goes with greater fungicidal potency. As a reminder, the MIC is the least concentration at which growth counts as inhibited. As to `O=C1CCC(=O)N1CCCc1ccccc1`, the MFC (in the experiment on Saccharomyces cerevisiae; in the experiment on Candida albicans; in experiment [1]; in the experiment on Aspergillus niger; in the experiment on Aspergillus fumigatus; in the experiment with Nannizzia gypsea) was greater than 250 µg/mL in each case. Moreover, the MFC against Candida tropicalis, with Trichophyton rubrum, with Cryptococcus neoformans and with Aspergillus flavus was greater than 250 µg/mL throughout. The MIC (in the experiment on Saccharomyces cerevisiae; in the experiment on Candida albicans; in experiment [1]; in the experiment with Aspergillus niger; against Aspergillus fumigatus; against Nannizzia gypsea) was greater than 250 µg/mL in each case. Besides, the MIC against Candida tropicalis, with Trichophyton rubrum, in the experiment on Cryptococcus neoformans and against Aspergillus flavus was greater than 250 µg/mL in each case.
With `CC1=C(C)C(=O)N(CCCc2ccccc2)C1=O`, the MFC against Saccharomyces cerevisiae is greater than 250 µg/mL; in the experiment on Candida albicans it was greater than 250 µg/mL; in [1] it was greater than 250 µg/mL; against Aspergillus niger it was greater than 250 µg/mL; against Aspergillus fumigatus, greater than 250 µg/mL; with Nannizzia gypsea, 250 µg/mL (≈ 1030 µM). Further, the MFC in the experiment on Candida tropicalis is greater than 250 µg/mL; in the experiment with Trichophyton rubrum, 250 µg/mL (≈ 1030 µM); in the experiment with Cryptococcus neoformans it was 250 µg/mL (≈ 1030 µM); in the experiment with Aspergillus flavus, greater than 250 µg/mL. The MIC against Saccharomyces cerevisiae is greater than 250 µg/mL; in the experiment with Candida albicans it was greater than 250 µg/mL; in experiment [1], 250 µg/mL (≈ 1030 µM); with Aspergillus niger it was greater than 250 µg/mL; against Aspergillus fumigatus, greater than 250 µg/mL; in the experiment on Nannizzia gypsea, 125 µg/mL (≈ 514 µM). Further, the MIC against Candida tropicalis is greater than 250 µg/mL; with Trichophyton rubrum, 62.5 µg/mL (≈ 257 µM); in the experiment with Cryptococcus neoformans, 125 µg/mL (≈ 514 µM); with Aspergillus flavus it was greater than 250 µg/mL.
On to `O=C1CCC(=O)N1Cc1ccccc1`, for which the MFC (against Saccharomyces cerevisiae; in the experiment with Candida albicans; in [1]; against Aspergillus niger; in the experiment on Aspergillus fumigatus; against Nannizzia gypsea) was greater than 250 µg/mL each time. Further, the MFC against Candida tropicalis, in the experiment on Trichophyton rubrum, in the experiment on Cryptococcus neoformans and against Aspergillus flavus was greater than 250 µg/mL in each case. Besides, the MIC (against Saccharomyces cerevisiae; against Candida albicans; in [1]; in the experiment on Aspergillus niger; with Aspergillus fumigatus; in the experiment with Nannizzia gypsea) was greater than 250 µg/mL throughout. The MIC with Candida tropicalis, in the experiment with Trichophyton rubrum, with Cryptococcus neoformans and against Aspergillus flavus was greater than 250 µg/mL throughout.
On to `CC1=CC(=O)N(CCc2ccccc2)C1O` (stereo unspecified), for which the MFC (against Saccharomyces cerevisiae; against Candida albicans; in [1]; against Aspergillus niger; against Aspergillus fumigatus; in the experiment on Nannizzia gypsea) was greater than 250 µg/mL throughout. Further, the MFC with Candida tropicalis, in the experiment on Trichophyton rubrum, against Cryptococcus neoformans and in the experiment with Aspergillus flavus was greater than 250 µg/mL throughout. Further, the MIC (in the experiment on Saccharomyces cerevisiae; against Candida albicans; in experiment [1]; against Aspergillus niger; against Aspergillus fumigatus; against Nannizzia gypsea) was greater than 250 µg/mL throughout. Besides, the MIC against Candida tropicalis, against Trichophyton rubrum, in the experiment on Cryptococcus neoformans and against Aspergillus flavus was greater than 250 µg/mL each time.
Regarding `CN(C/C=C/C#CC(C)(C)C)Cc1cccc2ccccc12` [TERBINAFINE], the MFC came out at 0.06 µg/mL (≈ 0.206 µM) in experiment [1], 0.06 µg/mL (≈ 0.206 µM) in the experiment on Nannizzia gypsea and 0.03 µg/mL (≈ 0.103 µM) against Trichophyton rubrum. The MIC in [1] came out at 0.03 µg/mL (≈ 0.103 µM); against Nannizzia gypsea, 0.03 µg/mL (≈ 0.103 µM); against Trichophyton rubrum, 0.01 µg/mL (≈ 0.0343 µM).

The values above are taken from ChEMBL document CHEMBL1772954, “Antifungal, cytotoxic and SAR studies of a series of N-alkyl, N-aryl and N-alkylphenyl-1,4-pyrrolediones and related compounds” (Bioorg Med Chem, 2011).
